Reference: ChEMBL document CHEMBL2062368, “The cell adhesion and proliferation activities of a peptide derived from human tenascin-C are dependent on two Ile residues” (Bioorg Med Chem, 2012)
Active and inactive are the calls of the source. The rule behind the calls is not given here.

Columns and labels:
Format in all cases: cell-based
Conditions in all cases: NIH3T3
[1] = target: T1, Syndecan-4 (Mus musculus) (UniProt O35988); test: Binding affinity to syndecan 4 in mouse NIH/3T3 cells assessed as stimulation of beta 1 integrin-mediated cell adhesion at 50 ug/ml […] by microscopic analysis
T1 sequence (whole entry): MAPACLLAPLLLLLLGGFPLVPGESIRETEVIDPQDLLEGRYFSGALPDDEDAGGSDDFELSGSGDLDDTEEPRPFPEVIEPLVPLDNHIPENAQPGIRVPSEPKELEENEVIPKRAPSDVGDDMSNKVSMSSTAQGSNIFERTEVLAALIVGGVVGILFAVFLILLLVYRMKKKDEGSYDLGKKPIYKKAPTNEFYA
Procedure, shortened: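 Wells coated with fibronectin at 37 °C, blocked with BSA. NIH-3T3 cell suspension plus peptide (50 µg/ml) or PBS control incubated 1 h at 37 °C. Non-adhered cells washed off; attached cells counted by microscope in 4 independent fields. Mean ± S.E. of triplicate measurements.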

[2] = target: T1, Syndecan-4 (Mus musculus); test: Binding affinity to syndecan 4 in mouse NIH/3T3 cells assessed as increase in cell proliferation at 25 to 50 ug/ml after 2 days by MTT assay relative to TNIIIA2 peptide
Procedure, shortened: (§1)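 NIH-3T3 cells with peptide at 25 and 50 µg/ml on fibronectin-coated, BSA-blocked wells, 2 days at 37 °C. MTT (0.5 mg/ml in phenol-red-free RPMI-1640) added for a further 3 h. Dye solubilized in acidic isopropanol (0.04 M HCl), absorbance read at 570 nm minus 650 nm background.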

[3] = target: T1, Syndecan-4 (Mus musculus); test: Binding affinity to syndecan 4 in mouse NIH/3T3 cells assessed as stimulation of beta 1 integrin-mediated cell spreading at 50 ug/ml […] by microscopic analysis
Procedure, shortened: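 Fibronectin-coated, BSA-blocked wells; NIH-3T3 cells incubated with peptide (50 µg/ml) or PBS control for 1 h at 37 °C, then washed. Spread cells counted under a microscope in 4 independent fields; mean ± S.E. of triplicates.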

[4] = target: T1, Syndecan-4 (Mus musculus); test: Binding affinity to syndecan 4 in mouse NIH/3T3 cells assessed as induction of cell proliferation at 25 to 50 ug/ml after 2 days by MTT assay; procedure, shortened: as §1

Activity [1] | fold change (FC) [2] | Activity [3] | Activity [4] | Substance
inactive | 2 | inactive | – | H-RSTDLPGLAAATHYTITIRGVKC-OH
Active | – | inactive | – | H-RSTDLPGLKAATHATITIRGVKC-OH
Active | – | inactive | inactive | H-RSTDLPGLKAATHYTATIRGVKC-OH
inactive | – | inactive | Active | H-RSTDLPGLKAATHYTITIAGVKC-OH

Second part, the substance before the results:

Substance | Activity [1] | fold change (FC) [2] | Activity [3] | Activity [4]
H-ASTDLPGLKAATHYTITIRGVKC-OH | inactive | 2 | inactive | –
H-RSTDLPGLKAATHYAITIRGVKC-OH | Active | – | – | –
H-RSTDLPGLKAATHYTIAIRGVKC-OH | Active | – | – | –
H-RSTDLPGLKAATHYTITARGVKC-OH | Active | – | inactive | inactive
H-RSTDLPGLKAATHYTITIRGVKC-OH | Active | – | Active | Active
